Data published in ChEMBL document CHEMBL4811229, “Leveraging Peptaibol Biosynthetic Promiscuity for Next-Generation Antiplasmodial Therapeutics” (J Nat Prod, 2021).
Where a SMILES comes first, the peptide text is derived from it. [ ]: non-standard residue; d: D form. The star is where a group is joined. X1 = CC(C)C[C@@H](C[N+]1=C2CCCN2CCC1)N*; Leu(ol) = CC(C)C[C@H](N)CO; dIva = CC[C@@](C)(N)C(=O)O; Pip = O=C(O)[C@@H]1CCCCN1; Iva = CC[C@](C)(N)C(=O)O; Aib = CC(C)(N)C(=O)O; βAla = NCCC(=O)O

Experiments:
HepG2 = experiment: Cytotoxicity against human HepG2 cells assessed as decrease in cell viability measured after 48 hrs by MTS assay; assay type: cell-based; conditions: HepG2, 48 h
Method in brief: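 After 48 h at 37 °C and 5% CO2, MTS was added for 4 h and absorbance read at 490 nm. Values were normalized to Triton X-100-lysed wells (0% growth) and untreated wells. EC50 is the mean of triplicate experiments.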

Plasmodium falciparum = experiment: Antiplasmodial activity against multidrug-resistant Plasmodium falciparum Dd2 infected in human A-positive erythrocytes assessed as reduction in parasitemia incubated for 72 hrs by fluorescence-based SYBR-Green-1 assay; assay type: functional, organism-based; conditions: Dd2, Erythrocyte
[1] = Selectivity index, ratio of EC50 for human HepG2 cells to EC50 for antiplasmodial activity against multidrug-resistant Plasmodium falciparum Dd2 infected in human A-positive erythrocytes; assay type: toxicity, cell-based; conditions: read-out: Ratio EC50

SMILES	EC50 (HepG2) [nM]	EC50 (Plasmodium falciparum) [nM]	selectivity ratio [1]
CC[C@H](C)[C@H](NC(=O)C(C)(C)NC(=O)[C@H](CCC(N)=O)NC(=O)C(C)(C)NC(=O)C(C)(C)NC(=O)[C@H](C)NC(=O)[C@H](C)NC(=O)[C@H](C)NC(=O)C(C)(C)NC(C)=O)C(=O)NC(C)(C)C(=O)NCC(=O)N[C@@H](CC(C)C)C(=O)NC(C)(C)C(=O)N1CCC[C@H]1C(=O)N[C@H](C(=O)NC(C)(C)C(=O)N[C@](C)(CC)C(=O)N[C@@H](CCC(N)=O)C(=O)N[C@@H](CCC(N)=O)C(=O)N[C@H](CO)Cc1ccccc1)C(C)C	3350	520	6
CCCCCCCC(=O)NC(C)(C)C(=O)NCC(=O)N[C@@H](CC(C)C)C(=O)NC(C)(C)C(=O)NCC(=O)NCC(=O)N[C@H](C(=O)NC(C)(C)C(=O)NCC(=O)N[C@H](C(=O)N[C@H](CO)CC(C)C)C(C)C)C(C)C			> 10
CC[C@H](C)[C@H](NC(=O)[C@H](C)NC(=O)[C@@H]1CCCN1C(=O)C(C)(C)NC(=O)[C@H](CC(C)C)NC(=O)[C@H](CCC(N)=O)NC(=O)C(C)(C)NC(C)=O)C(=O)NC(C)(C)C(=O)N1CCC[C@H]1C(=O)NC(C)(C)C(=O)N[C@@H](CC(C)C)C(=O)N[C@](C)(CC)C(=O)N1CCC[C@H]1C(=O)N[C@H](CO)CC(C)C	> 25000	630	> 40
CCCCCCCC(=O)NC(C)(C)C(=O)NCC(=O)N[C@@H](CC(C)C)C(=O)NC(C)(C)C(=O)NCC(=O)NCC(=O)N[C@H](C(=O)NC(C)(C)C(=O)NCC(=O)N[C@H](C(=O)N[C@H](CO)CC(C)C)[C@@H](C)CC)C(C)C			> 8
CC[C@H](C)[C@H](NC(=O)[C@H](CO)NC(=O)[C@@H]1CCCN1C(=O)C(C)(C)NC(=O)[C@H](CC(C)C)NC(=O)[C@H](CC(N)=O)NC(=O)C(C)(C)NC(C)=O)C(=O)NC(C)(C)C(=O)N1CCC[C@H]1C(=O)NC(C)(C)C(=O)N[C@@H](CC(C)C)C(=O)N[C@](C)(CC)C(=O)N1CCC[C@H]1C(=O)N[C@H](CO)CC(C)C	> 25000	520	> 48
CC[C@@](C)(NC(=O)[C@H](CC(C)C)NC(=O)C(C)(C)NC(=O)[C@@H]1CCCN1C(=O)C(C)(C)NC(=O)[C@@H](NC(=O)[C@H](C)NC(=O)[C@@H]1CCCN1C(=O)C(C)(C)NC(=O)[C@H](CC(C)C)NC(=O)[C@H](CCC(N)=O)NC(=O)C(C)(C)NC(C)=O)C(C)C)C(=O)N1CCC[C@H]1C(=O)N[C@H](CO)CC(C)C	> 25000	1320	> 19
CCCCCCCC(=O)NC(C)(C)C(=O)NCC(=O)N[C@@H](CC(C)C)C(=O)NC(C)(C)C(=O)NCC(=O)NCC(=O)N[C@@H](CC(C)C)C(=O)NC(C)(C)C(=O)NCC(=O)N[C@H](C(=O)N[C@H](CO)CC(C)C)[C@@H](C)CC	8090	930	9
CC[C@](C)(NC(=O)[C@H](CC(C)C)NC(=O)[C@H](C)NC(=O)C(C)(C)NC(=O)[C@@H]1CCCCN1C(=O)C(C)(C)NC(=O)C(C)(C)NC(=O)CNC(=O)CCNC(=O)[C@H](CC(C)C)NC(=O)C(C)(C)NC(=O)C(C)(C)NC(=O)[C@@H]1CCCCN1C(=O)C(C)(C)NC(=O)[C@@H]1CCCCN1C(C)=O)C(=O)N[C@@H](CC(C)C)C[N+]1=C2CCCN2CCC1 (Ac-[Pip][Aib][Pip][Aib][Aib]L[βAla]G[Aib][Aib][Pip][Aib]AL[Iva]-X1)	> 25000	390	> 64
CC[C@H](C)[C@H](NC(=O)[C@H](C)NC(=O)[C@@H]1CCCN1C(=O)C(C)(C)NC(=O)[C@H](CC(C)C)NC(=O)[C@H](CC(N)=O)NC(=O)[C@@](C)(CC)NC(C)=O)C(=O)NC(C)(C)C(=O)N1CCC[C@H]1C(=O)N[C@](C)(CC)C(=O)N[C@@H](CC(C)C)C(=O)NC(C)(C)C(=O)N1CCC[C@H]1C(=O)N[C@H](CO)CC(C)C (Ac-[dIva]NL[Aib]PAI[Aib]P[dIva]L[Aib]P[Leu(ol)])			> 40
CC[C@H](C)[C@H](NC(=O)[C@H](CO)NC(=O)[C@@H]1CCCN1C(=O)C(C)(C)NC(=O)[C@H](CC(C)C)NC(=O)[C@H](CC(N)=O)NC(=O)[C@@](C)(CC)NC(C)=O)C(=O)NC(C)(C)C(=O)N1CCC[C@H]1C(=O)N[C@](C)(CC)C(=O)N[C@@H](CC(C)C)C(=O)NC(C)(C)C(=O)N1CCC[C@H]1C(=O)N[C@H](CO)CC(C)C (Ac-[dIva]NL[Aib]PSI[Aib]P[dIva]L[Aib]P[Leu(ol)])			> 48
CC[C@H](C)[C@H](NC(=O)[C@H](CC(C)C)NC(=O)[C@H](CCC(N)=O)NC(=O)[C@@](C)(CC)NC(C)=O)C(=O)NC(C)(C)C(=O)N1CCC[C@H]1C(=O)N[C@](C)(CC)C(=O)N[C@@H](CC(C)C)C(=O)NC(C)(C)C(=O)N1CCC[C@H]1C(=O)N[C@H](CO)CC(C)C (Ac-[dIva]QLI[Aib]P[dIva]L[Aib]P[Leu(ol)])			> 250
CC[C@H](C)[C@H](NC(=O)[C@H](C)NC(=O)[C@@H]1CCCN1C(=O)C(C)(C)NC(=O)[C@H](CC(C)C)NC(=O)[C@H](CCC(N)=O)NC(=O)[C@@](C)(CC)NC(C)=O)C(=O)NC(C)(C)C(=O)N1CCC[C@H]1C(=O)N[C@](C)(CC)C(=O)N[C@@H](CC(C)C)C(=O)NC(C)(C)C(=O)N1CCC[C@H]1C(=O)N[C@H](CO)CC(C)C (Ac-[dIva]QL[Aib]PAI[Aib]P[dIva]L[Aib]P[Leu(ol)])	> 25000		> 76
CCCCCCCC(=O)NC(C)(C)C(=O)NCC(=O)N[C@@H](CC(C)C)C(=O)NC(C)(C)C(=O)NCC(=O)NCC(=O)N[C@@H](CC(C)C)C(=O)NC(C)(C)C(=O)NCC(=O)N[C@@H](CC(C)C)C(=O)N[C@H](CO)CC(C)C (HELM PEPTIDE1{[CCCCCCCC(=O)[*:2]].[Aib].G.L.[Aib].G.G.L.[Aib].G.L.[CC(C)C[C@@H](CO)N[*:1]]}$$$$V2.0)			> 11
CCCCCCCC(=O)NC(C)(C)C(=O)NCC(=O)N[C@@H](CC(C)C)C(=O)NC(C)(C)C(=O)NCC(=O)NCC(=O)N[C@H](C(=O)NC(C)(C)C(=O)NCC(=O)N[C@@H](CC(C)C)C(=O)N[C@H](CO)CC(C)C)C(C)C (HELM PEPTIDE1{[CCCCCCCC(=O)[*:2]].[Aib].G.L.[Aib].G.G.V.[Aib].G.L.[CC(C)C[C@@H](CO)N[*:1]]}$$$$V2.0)			> 28
CC(=O)NC(C)(C)C(=O)N[C@@H](C)C(=O)N[C@@H](C)C(=O)N[C@@H](C)C(=O)NC(C)(C)C(=O)NC(C)(C)C(=O)N[C@@H](CCC(N)=O)C(=O)NC(C)(C)C(=O)N[C@@H](CC(C)C)C(=O)NC(C)(C)C(=O)NCC(=O)N[C@@H](CC(C)C)C(=O)NC(C)(C)C(=O)N1CCC[C@H]1C(=O)N[C@H](C(=O)NC(C)(C)C(=O)NC(C)(C)C(=O)N[C@@H](CCC(N)=O)C(=O)N[C@@H](CCC(N)=O)C(=O)N[C@H](CO)Cc1ccccc1)C(C)C (HELM PEPTIDE1{[ac].[Aib].A.A.A.[Aib].[Aib].Q.[Aib].L.[Aib].G.L.[Aib].P.V.[Aib].[Aib].Q.Q.[OC[C@H](Cc1ccccc1)N[*:1]]}$$$$V2.0)	5770	320	18
CC[C@H](C)[C@H](NC(=O)[C@H](C)NC(=O)[C@@H]1CCCN1C(=O)C(C)(C)NC(=O)[C@H](CC(C)C)NC(=O)[C@H](CCC(N)=O)NC(=O)C(C)(C)NC(C)=O)C(=O)NC(C)(C)C(=O)N1CCC[C@H]1C(=O)NC(C)(C)C(=O)N[C@@H](CC(C)C)C(=O)NC(C)(C)C(=O)N1CCC[C@H]1C(=O)N[C@H](CO)CC(C)C (HELM PEPTIDE1{[ac].[Aib].Q.L.[Aib].P.A.I.[Aib].P.[Aib].L.[Aib].P.[CC(C)C[C@@H](CO)N[*:1]]}$$$$V2.0)			> 86
CC[C@H](C)[C@H](NC(=O)[C@H](CO)NC(=O)[C@@H]1CCCN1C(=O)C(C)(C)NC(=O)[C@H](CC(C)C)NC(=O)[C@H](CCC(N)=O)NC(=O)C(C)(C)NC(C)=O)C(=O)NC(C)(C)C(=O)N1CCC[C@H]1C(=O)NC(C)(C)C(=O)N[C@@H](CC(C)C)C(=O)NC(C)(C)C(=O)N1CCC[C@H]1C(=O)N[C@H](CO)CC(C)C (HELM PEPTIDE1{[ac].[Aib].Q.L.[Aib].P.S.I.[Aib].P.[Aib].L.[Aib].P.[CC(C)C[C@@H](CO)N[*:1]]}$$$$V2.0)			> 14
CC[C@H](C)[C@H](NC(=O)[C@H](CO)NC(=O)[C@@H]1CCCN1C(=O)C(C)(C)NC(=O)[C@H](CC(C)C)NC(=O)[C@H](CC(N)=O)NC(=O)[C@@](C)(CC)NC(C)=O)C(=O)NC(C)(C)C(=O)N1CCC[C@H]1C(=O)NC(C)(C)C(=O)N[C@@H](CC(C)C)C(=O)NC(C)(C)C(=O)N1CCC[C@H]1C(=O)N[C@H](CO)CC(C)C (HELM PEPTIDE1{[ac].[CC[C@@](C)(N[*:1])C(=O)[*:2]].N.L.[Aib].P.S.I.[Aib].P.[Aib].L.[Aib].P.[CC(C)C[C@@H](CO)N[*:1]]}$$$$V2.0)			> 43
CC[C@@](C)(NC(C)=O)C(=O)N[C@@H](CC(N)=O)C(=O)N[C@@H](CC(C)C)C(=O)NC(C)(C)C(=O)N1CCC[C@H]1C(=O)N[C@@H](CO)C(=O)N[C@H](C(=O)NC(C)(C)C(=O)N1CCC[C@H]1C(=O)NC(C)(C)C(=O)N[C@@H](CC(C)C)C(=O)NC(C)(C)C(=O)N1CCC[C@H]1C(=O)N[C@H](CO)CC(C)C)C(C)C (HELM PEPTIDE1{[ac].[CC[C@@](C)(N[*:1])C(=O)[*:2]].N.L.[Aib].P.S.V.[Aib].P.[Aib].L.[Aib].P.[CC(C)C[C@@H](CO)N[*:1]]}$$$$V2.0)			> 40
CC[C@H](C)[C@H](NC(=O)[C@H](C)NC(=O)[C@@H]1CCCN1C(=O)C(C)(C)NC(=O)[C@H](CC(C)C)NC(=O)[C@H](CCC(N)=O)NC(=O)[C@@](C)(CC)NC(C)=O)C(=O)NC(C)(C)C(=O)N1CCC[C@H]1C(=O)NC(C)(C)C(=O)N[C@@H](CC(C)C)C(=O)NC(C)(C)C(=O)N1CCC[C@H]1C(=O)N[C@H](CO)CC(C)C (HELM PEPTIDE1{[ac].[CC[C@@](C)(N[*:1])C(=O)[*:2]].Q.L.[Aib].P.A.I.[Aib].P.[Aib].L.[Aib].P.[CC(C)C[C@@H](CO)N[*:1]]}$$$$V2.0)			> 78
